In ChEMBL document CHEMBL2434947, “Probing structural requirements of positive allosteric modulators of the M4 muscarinic receptor” (J Med Chem, 2013):
The source made the active and inactive calls. The calls are words filed in the database; no cut-off is given here.

What was measured:
[1] = target: T1, Muscarinic acetylcholine receptor M4 (Homo sapiens) (UniProt P08173); test: Positive allosteric modulation of human muscarinic M4 receptor expressed in CHO Flp-In cells assessed as stimulation of acetylcholine-induced ERK1/2 phosphorylation incubated under green light condition by fluorescence assay relative to control; format: cell-based
T1 sequence (whole entry): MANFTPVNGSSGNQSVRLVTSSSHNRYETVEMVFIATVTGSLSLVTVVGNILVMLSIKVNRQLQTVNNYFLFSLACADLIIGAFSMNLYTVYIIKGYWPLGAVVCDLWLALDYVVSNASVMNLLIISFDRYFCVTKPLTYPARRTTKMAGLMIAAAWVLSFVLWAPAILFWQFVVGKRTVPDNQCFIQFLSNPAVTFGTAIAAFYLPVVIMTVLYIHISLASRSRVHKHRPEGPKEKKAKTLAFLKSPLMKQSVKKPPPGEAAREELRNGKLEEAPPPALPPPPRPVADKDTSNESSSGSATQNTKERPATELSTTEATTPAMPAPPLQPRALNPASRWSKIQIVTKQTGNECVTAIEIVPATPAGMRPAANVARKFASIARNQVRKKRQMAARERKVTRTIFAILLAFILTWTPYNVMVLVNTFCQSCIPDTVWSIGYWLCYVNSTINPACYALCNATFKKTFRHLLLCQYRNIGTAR
Procedure, shortened: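 ERK1/2 phosphorylation in intact FlpIn-CHO cells stably expressing human M4 mAChR. Modulator was titrated at a fixed EC20 concentration of ACh to give empirical EC50 and Emax (EM′). The incubation time was taken from prior time-course assays of peak phosphorylation. Mean ± SEM from at least three experiments performed in duplicate.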

[2] = target: T1, Muscarinic acetylcholine receptor M4 (Homo sapiens); test: Binding affinity to human muscarinic M4 receptor expressed in CHO Flp-In cells; format: cell-based
Procedure, shortened: (§1)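 Intact FlpIn-CHO cells stably expressing human M4 mAChR; ERK1/2 phosphorylation read-out. A time course first set the incubation time of peak phosphorylation, and concentration-response curves were run at that time. Modulator was titrated against ACh. pKB (allosteric site affinity), τB and composite cooperativity αβ came from an operational model of allosterism. Mean ± SEM from at least three experiments in duplicate.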

[3] = target: T2, Muscarinic acetylcholine receptor M4 (Homo sapiens, UniProt P08173); test: Positive allosteric modulation of human muscarinic M4 receptor expressed in CHO Flp-In cells assessed as stimulation of acetylcholine-induced ERK1/2 phosphorylation incubated under green light condition by fluorescence assay; format: cell-based; procedure, shortened: as §1
T2 sequence (P08173 whole entry): T1 sequence (whole entry)

[4] = target: T1, Muscarinic acetylcholine receptor M4 (Homo sapiens); test: Displacement of [3H]NMS from human muscarinic M4 receptor expressed in CHO Flp-In cells after 4 hrs by scintillation counting analysis; format: cell-based
[5] = target: T1, Muscarinic acetylcholine receptor M4 (Homo sapiens); test: Positive allosteric modulation of human muscarinic M4 receptor expressed in CHO Flp-In cells assessed as stimulation of acetylcholine-induced ERK1/2 phosphorylation incubated under green light condition by fluorescence assay

| SMILES | Activity [1] | Kb [2] | pKb [2] | EC50 ([3]; read-out: EC50) | Emax [1] | also measured |
| --- | --- | --- | --- | --- | --- | --- |
| COc1cccc(CNC(=O)CSc2nc(C)cc(C)c2C#N)c1 | inactive |  |  |  |  |  |
| COc1ccc(CNC(=O)c2sc3nc(C)cc(C)c3c2N)c(F)c1F |  | 1880 nM | 5.73 | 240 nM | 89% | Activity [4]: inactive |
| Cc1cc(C)c2c(N)c(C(=O)NCc3ccccc3F)sc2n1 |  | 1170 nM | 5.93 | 130 nM | 92% |  |
| Cc1cc(C)c(C#N)c(SCC(=O)NCc2cccc(F)c2)n1 | inactive |  |  |  |  |  |
| COc1cc(CNC(=O)CSc2nc(C)cc(C)c2C#N)cc(OC)c1 | inactive |  |  |  |  |  |
| Cc1cc(C)c2c(N)c(C(=O)NCc3ccc(F)cc3)sc2n1 |  | 2520 nM | 5.6 | 220 nM | 98% | Activity [4]: inactive |
| Cc1cc(C)c2c(N)c(C(=O)NCc3cccc(F)c3F)sc2n1 |  | 1720 nM | 5.76 | 110 nM | 91% | Activity [4]: inactive |
| COc1ccc(CNC(=O)c2sc3nc(C)cc(C)c3c2N)cc1OC.Cl |  |  |  |  | inactive | KB [2]: inactive; EC50 [3]: Not Active; Activity [5]: inactive |
| Cc1cc(C)c2c(N)c(C(=O)NCc3cc(F)cc(F)c3F)sc2n1 |  | 1290 nM | 5.89 | 140 nM | 85% |  |
| Cc1cc(C)c(C#N)c(SCC(=O)NCc2cc(F)ccc2F)n1 | inactive |  |  |  |  |  |
| Cc1cc(C)c2c(N)c(C(=O)NCc3cccc(F)c3)sc2n1 |  | 6240 nM | 5.21 | 310 nM | 98% | Activity [4]: inactive |
| COc1ccc(CNC(=O)CSc2nc(C)cc(C)c2C#N)cc1 | inactive |  |  |  |  |  |
| COc1ccccc1CNC(=O)CSc1nc(C)cc(C)c1C#N | inactive |  |  |  |  |  |
| Cc1cc(C)c2c(N)c(C(=O)NCc3cc(F)ccc3F)sc2n1 |  | 1690 nM | 5.77 | 130 nM | 85% |  |
| COc1ccc(CNC(=O)c2sc3nc(C)cc(C)c3c2N)c(F)c1 |  | 1820 nM | 5.74 | 350 nM | 56% |  |
| COc1ccc(CNC(=O)c2sc3nc(C)cc(C)c3c2N)cc1 |  |  |  |  | 85% | Activity [4]: inactive |
| COc1ccc(CNC(=O)CSc2nc(C)cc(C)c2C#N)c(F)c1F | inactive |  |  |  |  |  |
| Cc1cc(C)c(C#N)c(SCC(=O)NCc2cc(F)c(F)cc2F)n1 | inactive |  |  |  |  |  |
| Cc1cc(C)c2c(N)c(C(=O)NCc3cc(F)c(F)cc3F)sc2n1 |  | 2320 nM | 5.63 | 580 nM | 83% |  |
| COc1ccc(CNC(=O)c2sc3nc(C)cc(C)c3c2N)cc1F |  | 2580 nM | 5.59 | 100 nM | 95% | Activity [4]: inactive |
| COc1cc(F)c(CNC(=O)c2sc3nc(C)cc(C)c3c2N)cc1F.Cl |  |  |  |  | inactive | KB [2]: inactive; EC50 [3]: Not Active; Activity [5]: inactive |
| Cc1cc(C)c(C#N)c(SCC(=O)NCc2ccccc2F)n1 | inactive |  |  |  |  |  |
| COc1cc(CNC(=O)c2sc3nc(C)cc(C)c3c2N)cc(OC)c1.Cl |  |  |  |  | inactive | KB [2]: inactive; EC50 [3]: Not Active; Activity [5]: inactive |
| COc1ccccc1CNC(=O)c1sc2nc(C)cc(C)c2c1N.Cl |  |  |  |  | inactive | KB [2]: inactive; EC50 [3]: Not Active; Activity [5]: inactive |
| COc1cc(CNC(=O)c2sc3nc(C)cc(C)c3c2N)cc(OC)c1OC.Cl |  |  |  |  | inactive | KB [2]: inactive; EC50 [3]: Not Active; Activity [5]: inactive |
| COc1cccc(CNC(=O)c2sc3nc(C)cc(C)c3c2N)c1 |  | 11400 nM | 4.95 | 560 nM | 92% |  |
